Screening data as filed in PubChem BioAssay.
KCNQ1 pot: potentiators or activators of KCNQ1 channel, primary screen, cell-based, thallium flux, high-throughput; CHO-K1 KCNQ1, thallium flux FluxOR fluorescence; active compounds read high; 0.35% of 310,000 active; B-score at 10 µM; Potassium voltage-gated channel subfamily KQT member 1 (Homo sapiens), P51787;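 active = fluorescence ratio B-score, a plate-corrected score, at least three library SD, with initial intensity B-score within 5 SD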
Target sequence (P51787 whole entry, looked up): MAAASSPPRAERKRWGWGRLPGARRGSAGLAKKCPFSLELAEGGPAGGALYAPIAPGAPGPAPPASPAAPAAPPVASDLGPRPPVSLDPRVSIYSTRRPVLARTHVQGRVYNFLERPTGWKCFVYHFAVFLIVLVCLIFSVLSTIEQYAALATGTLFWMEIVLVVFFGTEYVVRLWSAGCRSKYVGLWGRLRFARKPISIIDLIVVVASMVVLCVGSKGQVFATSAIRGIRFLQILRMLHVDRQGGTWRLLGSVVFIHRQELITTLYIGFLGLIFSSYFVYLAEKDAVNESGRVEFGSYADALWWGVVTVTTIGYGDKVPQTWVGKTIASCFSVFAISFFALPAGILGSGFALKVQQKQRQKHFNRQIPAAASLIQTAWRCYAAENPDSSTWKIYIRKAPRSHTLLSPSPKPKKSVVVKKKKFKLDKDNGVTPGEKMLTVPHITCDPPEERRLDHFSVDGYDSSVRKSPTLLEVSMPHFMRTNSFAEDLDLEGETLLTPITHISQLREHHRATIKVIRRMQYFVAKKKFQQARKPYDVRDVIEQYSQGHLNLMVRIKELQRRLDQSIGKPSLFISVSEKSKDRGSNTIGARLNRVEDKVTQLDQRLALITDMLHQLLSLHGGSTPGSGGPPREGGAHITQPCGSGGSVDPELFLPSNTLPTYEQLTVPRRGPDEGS
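Assay system: stable KCNQ1 CHO-K1 line; medium: assay buffer, equal DMSO in all wells; timing: 90 min dye loading and 20 min compound exposure, both at room temperature; technique: kinetic FluxOR thallium fluorescence, 10-s 1-Hz baseline, 110-s post-stimulus read; read-out basis: B score of baseline-normalized fluorescence ratio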
KCNK3 inh: human KCNK3 channel inhibitors, primary screen, CHO cells, FluxOR thallium flux, B-score | FluxOR fluorescence; active compounds read low | 0.84% of 340,000 active | B-score at 10 µM | AID 602410, 2012 | Potassium channel subfamily K member 3 (Homo sapiens), O14649;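 active = B-score under library mean minus 4 SD, starting fluorescence ratio at most library mean plus 5 SD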;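 note: more negative B-score means stronger inhibition of thallium flux through KCNK3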
KCNK9 inh: KCNK9 potassium channel inhibitors, primary screen, HEK293 cells, thallium flux. Potassium channel subfamily K member 9 (Homo sapiens), Q9NPC2. FluxOR thallium flux fluorescence; active compounds read low. B-score at 10 µM. 1.2% of 310,000 active;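 active = ratio B-score over 3 SD below the library mean, with starting fluorescence within 5 SD of its mean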;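 note: negative B-score means less thallium flux so channel inhibition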
KCNQ1 inh: inhibitors of human KCNQ1 channel, primary screen, cell-based, thallium flux, high-throughput. Potassium voltage-gated channel subfamily KQT member 1 (Homo sapiens), P51787. CHO-K1 KCNQ1, FluxOR thallium flux fluorescence; active compounds read high. B-score at 10 µM. 1.3% of 310,000 active. AID 2642, 2010;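 active = compounds whose thallium flux B-score, printed positive for inhibition, exceeds three library SD while starting fluorescence stays within three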;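 note: channel opened by potassium depolarization with thallium stimulus after 20 min compound exposure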
Kir21 block: inhibitors of mouse Kir2.1 inward-rectifier potassium channel; AID 1672, 2009; HEK293-Kir2.1, FluxOR thallium flux fluorescence; active compounds read low; B-score at 10 µM; 0.85% of 310,000 active;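 active = fluorescence ratio B-score at or below minus 3 SD of library scores, with starting-brightness B-score within 2 SD, cut at about -4.2 in these data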;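 note: channel flux triggered by added potassium and thallium sulfate stimulus; B-score of peak minus minimum fluorescence over baseline after thallium stimulus; more negative B-score means stronger Kir2.1 block with less thallium influx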
hERG rescue: hERG rescue from dofetilide block, primary screen, cell-based, CHO-hERG, FluxOR thallium flux, dofetilide IC70. Voltage-gated inwardly rectifying potassium channel KCNH2 (Homo sapiens), Q12809. dofetilide IC70 present. activation (rescue from dofetilide block), less the hit threshold, % at 10 µM. 0.51% of 310,000 active. AID 1511, 2009;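 active = activation above the mean of controls blocked by dofetilide plus 5 SD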;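 note: thallium influx through hERG after potassium depolarization seen as dye fluorescence rise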
KCNK9 block conf: KCNK9 potassium channel inhibitors, confirmation, HEK293 cells, thallium flux, duplicate; shares compounds with KCNK9 inh; FluxOR thallium flux fluorescence; inhibition, % at 10 µM; 43% of 4,900 active;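 active = thallium signal inhibited by more than 5 SD of the compound-free buffer control wells, on both duplicate plates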;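 note: 0% = assay buffer control wells without compound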
Kir2-1 spec: mouse Kir2.1 channel inhibition, confirmation, selectivity assay for KCNK9 modulator project, cell-based, HEK293, thallium flux | 4% of 4,900 active | inhibition, % at 10 µM | Kir2.1 cells, FluxOR thallium flux fluorescence | shares compounds with KCNK9 inh;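 active = thallium signal drop more than 5 SD beyond the mean of the no-compound control wells, seen in both duplicate plates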;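 note: signal is fluorescence rise after thallium addition divided by baseline fluorescence; plate controls were assay buffer only for no effect and full block by chlorpromazine control for full effect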
HEK293 Tl ctr: thallium flux in non-induced HEK293 cells, confirmation, counter-screen for KCNK9 inhibitor project, cell-based, second counter screen, non-induced KCNK9-HEK293; 40% of 4,900 active; shares compounds with KCNK9 inh; FluxOR thallium flux; inhibition, % at 10 µM; AID 492997, 2010;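 active = thallium signal drop beyond 5 SD of the untreated control mean, on both duplicate plates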;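 note: plate controls were buffer only IC0 wells for no effect and SID17386958 at its maximal inhibitory level for full effect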
The depositor's hits bear a star; i = inactive; / = no result shown. A selection: hits, their analogues and other compounds. The true share with any hit is near 3.7%.

SMILES | KCNQ1 pot | KCNK3 inh | KCNK9 inh | KCNQ1 inh | Kir21 block | hERG rescue | KCNK9 block conf | Kir2-1 spec | HEK293 Tl ctr
CN(C)CCCNC(=O)c1ccccn1 | i | i | i | i | -0.1 | -5 | / | / | /
OC(COC(c1ccccc1)c1ccccc1)CN1CCN(c2cccc(Cl)c2)CC1 (stereo not given) | i | i | i | i | 0.65 | -12 | i | i | i
CN(CC(=O)Nc1ccccc1Cl)C(=O)c1cccc(S(=O)(=O)N2CCN(Cc3ccccc3)CC2)c1 | i | i | i | i | 0.12 | -22 | / | / | /
COc1ccccc1/C=C(/CC(=O)NCc1ccccc1)c1nc2ccccc2s1 | i | i | -9.7* | i | 2.1 | -16 | 70%* | i | i
Cc1ccc(S(=O)(=O)/N=C2/NC(=O)/C(=C/c3cc([N+](=O)[O-])ccc3O)S2)cc1 | i | i | i | i | -1.7 | -10 | / | / | /
O=C(Nc1cccc(F)c1)C1CCN(C(=O)c2ccc(Br)cc2)CC1 | i | i | i | i | -0.02 | -14 | i | i | i
CCOC(=O)N1CCN(S(=O)(=O)c2ccc3c4c(cccc24)C(=O)N3)CC1 | i | i | i | i | 0.47 | -9 | / | / | /
Cc1[nH]n(C(N)=S)c(=O)c1N=Nc1cccc([N+](=O)[O-])c1C | i | i | i | i | 0.44 | -9 | i | i | i
O=C(Nc1ccc(Br)cn1)c1cccc2ccccc12 | i | i | i | i | 2.5 | -4 | / | / | /
Cc1c(N2C(=O)/C(=C/c3ccccc3)SC2=S)c(=O)n(-c2ccccc2)n1C | i | i | i | i | 0.13 | -8 | i | i | i
Cc1ccc(CNC(=O)c2ccc(CNS(=O)(=O)c3ccc4c(c3)C(C)(C)C(=O)N4C)cc2)o1 | i | i | i | i | 1.3 | -7 | i | i | i
O=C(CSc1nnc(NC(=O)c2ccco2)s1)Nc1ccc(F)cc1F | i | i | i | i | 0.34 | -11 | / | / | /
CC(=O)C1=C(C)NC(SCC(=O)c2cc(Cl)ccc2Cl)=C(C#N)C1c1ccco1 (stereo not given) | i | -14* | -14* | 11* | 1.1 | -6 | 74%* | i | 35%*
CSc1ccc(CN2CCC(n3nccc3NC(=O)CCCc3ccccc3)CC2)cc1 | i | i | i | i | 0 | -19 | / | / | /
CC1=NN(c2ccc(Cl)cc2)C(=O)C1C(c1cccc(O)c1)c1c(C)[nH]n(-c2ccc(Cl)cc2)c1=O (stereo not given) | i | i | i | i | -0.77 | -3 | i | i | i
COc1ccc(NC(=S)N(Cc2cccnc2)Cc2ccco2)cc1 | i | i | i | i | 0.9 | -17 | / | / | /
O=C(CN1CCN(c2ccc(O)cc2)CC1)Nc1ccc(S(=O)(=O)N2CCCC2)cc1 | / | i | / | / | / | / | / | / | /
O=C(CSc1nc2ccccc2c(=O)n1-c1ccccc1)c1cccc([N+](=O)[O-])c1 | i | i | i | i | -0.76 | -3 | / | / | /
C=CCNCCOc1ccccc1-c1ccccc1 | i | i | i | i | -1.3 | -3 | / | / | /
Cc1ccc(COc2cccc3c2CCN(Cc2ccc(F)cc2)C3=O)cc1 | i | i | -10* | i | 0.03 | -21 | 74%* | i | 41%*
